Experimental data gathered from unrelated publications.
Protocols differ between the studies behind these lines.
Observed: enzyme activity
Mode: inhibitor
PIK3CD: Phosphatidylinositol 4,5-bisphosphate 3-kinase catalytic subunit delta isoform (PIK3CD, Homo sapiens, UniProt O00329)
KIT: Mast/stem cell growth factor receptor Kit (KIT, Homo sapiens, UniProt P10721)

Structure (SMILES)	target	test	conditions	IC50 [µM]
Cc1cccc(N=C2C(=O)N(Cc3ccccc3)c3ccccc32)c1	PIK3CD	ADP detection		0.0219
CN(C)C(=O)c1cc2cnc(Nc3ccc(-c4cccc5c(=O)cc(N6CCOCC6)oc45)c(F)c3)nc2n1C1CCCC1	PIK3CD	radiometric		0.0405
Cc1n[nH]c2ccc3nc(-c4ccc(C(=O)NCCN(C)C)cc4)c4c(c3c12)CCCCC4	KIT			0.328
CCc1ccc(N=C2C(=O)Nc3ccccc32)cc1	PIK3CD	ADP detection		0.455
Oc1ccc(-c2nc(-c3ccncc3)c(-c3ccc(F)cc3)[nH]2)cc1	Tau-tubulin kinase 1 (TTBK1, Homo sapiens, UniProt Q5TCY1)			25.5
COc1cc(N=C2C(=O)Nc3ccccc32)cc(OC)c1	PIK3CD	ADP detection		0.0483
COc1ccc(-c2cc(=O)c3cccc(Nc4ncc5cc(C(=O)N(C)C)n(C6CCCC6)c5n4)c3o2)cc1	PIK3CD	radiometric		> 10
C=CC(=O)Nc1cccc(Oc2nc(Nc3ccc(N4CCN(C)CC4)cc3)nc3ccoc23)c1	Tyrosine-protein kinase BTK (BTK, Homo sapiens, UniProt Q06187)			< 0.000254
Cc1ccc(CN2C(=O)C(=Nc3c(C(C)C)cccc3C(C)C)c3ccccc32)cc1	PIK3CD	ADP detection		0.233
O=C(NO)c1ccc(Cn2cnc3c(Nc4ccc(Cl)cc4)ncnc32)cc1	RAC-beta serine/threonine-protein kinase (AKT2, Homo sapiens, UniProt P31751)	radiometric		> 20
O=C1C(=Nc2ccccc2I)c2ccccc2N1Cc1ccc(Br)cc1	PIK3CD	ADP detection		0.139
CN1CCN(c2cc(=O)c3ccc(Nc4ncc5cc(C(=O)N(C)C)n(C6CCCC6)c5n4)cc3o2)CC1	PIK3CD	radiometric		> 10
COc1ccccc1N1CCN(C(=O)c2cccc(S(=O)(=O)n3cncn3)c2)CC1	Prostaglandin reductase 2 (Homo sapiens, UniProt Q8N8N7)		lysate	0.176
CN(C)CCNC(=O)c1ccc(-c2nc3ccc4[nH]ncc4c3c3c2CCCC3)c(F)c1	KIT			0.887
CN(C)C(=O)c1cc2cnc(Nc3ccc(-c4cccc5c(=O)cc(N6CCOCC6)oc45)cn3)nc2n1C1CCCC1	PIK3CD	radiometric		2.39
CN(C)CCNC(=O)c1ccc(-c2nc3ccc4[nH]ncc4c3c3c2CCCCC3)cc1	KIT			0.99
CN(C)C(=O)c1cc2cnc(Nc3cc(C(=O)O)cc(-c4ccc5c(=O)cc(N6CCOCC6)oc5c4)c3)nc2n1C1CCCC1	PIK3CD	radiometric		0.725
O=C1C(=Nc2ccc(Cl)cc2Br)c2ccccc2N1Cc1ccc([N+](=O)[O-])cc1	PIK3CD	ADP detection		0.0509
Cc1n[nH]c2ccc3nc(-c4ccc(C(=O)NCCN(C)C)cc4F)c4c(c3c12)CCCC4	KIT			0.512
CN(C)C(=O)c1cc2cnc(Nc3cncc(-c4ccc5c(=O)cc(N6CCOCC6)oc5c4)c3)nc2n1C1CCCC1	PIK3CD	radiometric		0.137
